Laboratory results from ChEMBL document CHEMBL1154048, “Design, synthesis and pharmacological evaluation of new 1-[3-(4-arylpiperazin-1-yl)-2-hydroxy-propyl]-3,3-diphenylpyrrolidin-2-one derivatives with antiarrhythmic, antihypertensive, and alpha-adrenolytic activity” (Eur J Med Chem, 2009).

Key:
Rattus norvegicus [1] = assay: Hypotensive activity in normotensive Wistar rat assessed as systolic blood pressure at 5 mg/kg, iv after 5 mins (Rvb=138 +/- 0.9 mmHg); type: functional, Artery
Rattus norvegicus [2] = assay: Hypotensive activity in normotensive Wistar rat assessed as systolic blood pressure at 5 mg/kg, iv after 60 mins (Rvb=138 +/- 0.9 mmHg); type: functional, Artery
Rattus norvegicus [3] = assay: Hypotensive activity in normotensive Wistar rat assessed as systolic blood pressure at 5 mg/kg, iv after 10 mins (Rvb=138 +/- 0.9 mmHg); type: functional, Artery
Rattus norvegicus [4] = assay: Hypotensive activity in normotensive Wistar rat assessed as diastolic blood pressure at 5 mg/kg, iv after 10 mins (Rvb=119 +/- 1.2 mmHg); type: functional, Artery
Rattus norvegicus [5] = assay: Hypotensive activity in normotensive Wistar rat assessed as diastolic blood pressure at 5 mg/kg, iv after 5 mins (Rvb=119 +/- 1.2 mmHg); type: functional, Artery
Rattus norvegicus [6] = assay: Hypotensive activity in normotensive Wistar rat assessed as diastolic blood pressure at 5 mg/kg, iv after 60 mins (Rvb=119 +/- 1.2 mmHg); type: functional, Artery
Rattus norvegicus [7] = assay: Hypotensive activity in normotensive Wistar rat assessed as diastolic blood pressure at 5 mg/kg, iv after 20 mins (Rvb=119 +/- 1.2 mmHg); type: functional, Artery
Rattus norvegicus [8] = assay: Hypotensive activity in normotensive Wistar rat assessed as systolic blood pressure at 5 mg/kg, iv after 30 mins (Rvb=138 +/- 0.9 mmHg); type: functional, Artery
Rattus norvegicus [9] = assay: Hypotensive activity in normotensive Wistar rat assessed as systolic blood pressure at 5 mg/kg, iv after 60 mins (Rvb=141.3 +/- 6.4 mmHg); type: functional, Artery
Rattus norvegicus [10] = assay: Hypotensive activity in normotensive Wistar rat assessed as diastolic blood pressure at 5 mg/kg, iv after 60 mins (Rvb=126 +/- 4.6 mmHg); type: functional, Artery
Rattus norvegicus [11] = assay: Hypotensive activity in normotensive Wistar rat assessed as systolic blood pressure at 5 mg/kg, iv after 5 mins (Rvb=141.3 +/- 6.4 mmHg); type: functional, Artery
Rattus norvegicus [12] = assay: Hypotensive activity in normotensive Wistar rat assessed as systolic blood pressure at 5 mg/kg, iv after 20 mins (Rvb=141.3 +/- 6.4 mmHg); type: functional, Artery
Rattus norvegicus [13] = assay: Hypotensive activity in normotensive Wistar rat assessed as diastolic blood pressure at 5 mg/kg, iv after 5 mins (Rvb=126 +/- 4.6 mmHg); type: functional, Artery
Rattus norvegicus [14] = assay: Hypotensive activity in normotensive Wistar rat assessed as diastolic blood pressure at 5 mg/kg, iv after 10 mins (Rvb=126 +/- 4.6 mmHg); type: functional, Artery
Rattus norvegicus [15] = assay: Hypotensive activity in normotensive Wistar rat assessed as diastolic blood pressure at 5 mg/kg, iv after 30 mins (Rvb=120 +/- 1.7 mmHg); type: functional, Artery
Rattus norvegicus [16] = assay: Hypotensive activity in normotensive Wistar rat assessed as systolic blood pressure at 5 mg/kg, iv after 20 mins (Rvb=139 +/- 0.6 mmHg); type: functional, Artery
Rattus norvegicus [17] = assay: Hypotensive activity in normotensive Wistar rat assessed as systolic blood pressure at 5 mg/kg, iv after 10 mins (Rvb=139 +/- 0.6 mmHg); type: functional, Artery
Rattus norvegicus [18] = assay: Hypotensive activity in normotensive Wistar rat assessed as diastolic blood pressure at 5 mg/kg, iv after 20 mins (Rvb=120 +/- 1.7 mmHg); type: functional, Artery
Rattus norvegicus [19] = assay: Hypotensive activity in normotensive Wistar rat assessed as systolic blood pressure at 5 mg/kg, iv after 30 mins (Rvb=139 +/- 0.6 mmHg); type: functional, Artery
Rattus norvegicus [20] = assay: Hypotensive activity in normotensive Wistar rat assessed as diastolic blood pressure at 2.5 mg/kg, iv after 5 mins (Rvb=107.2 +/- 7.3 mmHg); type: functional, Artery
Rattus norvegicus [21] = assay: Hypotensive activity in normotensive Wistar rat assessed as diastolic blood pressure at 2.5 mg/kg, iv after 10 mins (Rvb=107.2 +/- 7.3 mmHg); type: functional, Artery
Rattus norvegicus [22] = assay: Hypotensive activity in normotensive Wistar rat assessed as systolic blood pressure at 2.5 mg/kg, iv after 10 mins (Rvb=125.6 +/- 7.6 mmHg); type: functional, Artery
[23] = Selectivity ratio of Kb for alpha1B adrenoceptor in guinea pig spleen to Kb for Alpha-1D adrenoceptor in Wistar rat thoracic aorta; type: tissue-based
How it was run: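 Isolated-tissue antagonism assays were run in guinea-pig spleen (α1B) and in endothelium-denuded ~4 mm thoracic aortic rings from male Wistar rats weighing 200–350 g (α1D). Aortic rings sat in Krebs–Henseleit at 37 °C, pH 7.4, gassed with O2/CO2 19:1, at 2 g tension. Two cumulative noradrenaline curves were run 60 min apart, with 30 min antagonist incubation and continuous propranolol. Schild pA2 was taken as pKB, n ≥ 5.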

Guinea pig spleen α1B = Guinea pig spleen α1B (Cavia porcellus, UniProt H0WBQ9); assay: Antagonist activity at Alpha-1B adrenoceptor in guinea pig spleen assessed as inhibition of noradrenaline-induced contraction after 30 mins; type: functional, tissue-based; conditions: read-out: pA2 (converted)
How it was run: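 Guinea-pig spleen strips equilibrated 100 min with repeated noradrenaline stimulation and washout. Two cumulative noradrenaline concentration–response curves were run 60 min apart, before and after a 30 min antagonist incubation, with propranolol present throughout to block β-adrenoceptors. Contraction was expressed as % of the first-curve maximum. EC50 was fitted by non-linear regression, and Schild analysis of concentration ratios gave pA2. n ≥ 5.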

Rattus norvegicus [24] = assay: Hypotensive activity in normotensive Wistar rat assessed as systolic blood pressure at 5 mg/kg, iv after 30 mins (Rvb=142.5 +/- 3.6 mmHg); type: functional, Artery
Rattus norvegicus [25] = assay: Hypotensive activity in normotensive Wistar rat assessed as systolic blood pressure at 5 mg/kg, iv after 5 mins (Rvb=142.5 +/- 3.6 mmHg); type: functional, Artery
Rattus norvegicus [26] = assay: Hypotensive activity in normotensive Wistar rat assessed as diastolic blood pressure at 5 mg/kg, iv after 30 mins (Rvb=127 +/- 8.1 mmHg); type: functional, Artery
Rattus norvegicus [27] = assay: Hypotensive activity in normotensive Wistar rat assessed as systolic blood pressure at 5 mg/kg, iv after 10 mins (Rvb=142.5 +/- 3.6 mmHg); type: functional, Artery
Rattus norvegicus [28] = assay: Hypotensive activity in normotensive Wistar rat assessed as diastolic blood pressure at 5 mg/kg, iv after 10 mins (Rvb=125.5 +/- 0.6 mmHg); type: functional, Artery
Rattus norvegicus [29] = assay: Hypotensive activity in normotensive Wistar rat assessed as diastolic blood pressure at 5 mg/kg, iv after 20 mins (Rvb=125.5 +/- 0.6 mmHg); type: functional, Artery
Rattus norvegicus [30] = assay: Hypotensive activity in normotensive Wistar rat assessed as systolic blood pressure at 5 mg/kg, iv after 60 mins (Rvb=140.5 +/- 1.1 mmHg); type: functional, Artery
Rattus norvegicus [31] = assay: Hypotensive activity in normotensive Wistar rat assessed as diastolic blood pressure at 5 mg/kg, iv after 60 mins (Rvb=125.5 +/- 0.6 mmHg); type: functional, Artery
Rattus norvegicus [32] = assay: Hypotensive activity in normotensive Wistar rat assessed as systolic blood pressure at 5 mg/kg, iv after 30 mins (Rvb=140.5 +/- 1.1 mmHg); type: functional, Artery
Rattus norvegicus [33] = assay: Hypotensive activity in normotensive Wistar rat assessed as diastolic blood pressure at 5 mg/kg, iv after 30 mins (Rvb=125.5 +/- 0.6 mmHg); type: functional, Artery

`Cl.Cl.O=C1N(CC(O)CN2CCN(c3ccccc3C(F)(F)F)CC2)CCC1(c1ccccc1)c1ccccc1` (centres undefined) showed an Activity (Rattus norvegicus [1]) of 126 mmHg, an Activity (Rattus norvegicus [2]) of 111 mmHg and an Activity (Rattus norvegicus [3]) of 122 mmHg. The Activity (Rattus norvegicus [4]) was 106.5 mmHg, the Activity (Rattus norvegicus [5]) was 103 mmHg and the Activity (Rattus norvegicus [6]) was 100 mmHg. For the same compound, the Activity (Rattus norvegicus [7]) was 104 mmHg and the Activity (Rattus norvegicus [8]) was 116 mmHg.
Work on `Cc1ccccc1N1CCN(CC(O)CN2CCC(c3ccccc3)(c3ccccc3)C2=O)CC1.Cl.Cl` (centres undefined) yielded an Activity (Rattus norvegicus [9]) of 116 mmHg, an Activity (Rattus norvegicus [10]) of 99 mmHg and an Activity (Rattus norvegicus [11]) of 132.3 mmHg. The Activity (Rattus norvegicus [12]) was 136.3 mmHg, the Activity (Rattus norvegicus [13]) was 116.7 mmHg and the Activity (Rattus norvegicus [14]) was 118 mmHg.
With `COc1ccccc1N1CCN(CC(O)CN2CCC(c3ccccc3)(c3ccccc3)C2=O)CC1.Cl.Cl` (centres undefined) the Activity (Rattus norvegicus [15]) was 102.5 mmHg, the Activity (Rattus norvegicus [16]) was 118 mmHg and the Activity (Rattus norvegicus [17]) was 122 mmHg. For the same compound, the Activity (Rattus norvegicus [18]) was 104 mmHg and the Activity (Rattus norvegicus [19]) was 116 mmHg.
Compound `COc1ccc(N2CCN(CC(O)CN3CCC(c4ccccc4)(c4ccccc4)C3=O)CC2)cc1.Cl.Cl` (centres undefined) has an Activity (Rattus norvegicus [20]) of 107 mmHg, an Activity (Rattus norvegicus [21]) of 96.4 mmHg and an Activity (Rattus norvegicus [22]) of 115.2 mmHg.
With `CCOc1ccccc1N1CCN(CC(O)CN2CCC(c3ccccc3)(c3ccccc3)C2=O)CC1.Cl.Cl` (centres undefined) the Ratio [23] was 5.2, the Kb (Guinea pig spleen α1B) was 281 nM and the Activity (Rattus norvegicus [24]) was 113.5 mmHg. It also gave an Activity (Rattus norvegicus [25]) of 130 mmHg, an Activity (Rattus norvegicus [26]) of 96 mmHg and an Activity (Rattus norvegicus [27]) of 118 mmHg.
With `Cl.Cl.O=C1N(CC(O)CN2CCN(c3ccccc3)CC2)CCC1(c1ccccc1)c1ccccc1` (centres undefined) the Activity (Rattus norvegicus [28]) was 118.6 mmHg, the Activity (Rattus norvegicus [29]) was 116.5 mmHg and the Activity (Rattus norvegicus [30]) was 126.5 mmHg. It also gave an Activity (Rattus norvegicus [31]) of 109.5 mmHg, an Activity (Rattus norvegicus [32]) of 129 mmHg and an Activity (Rattus norvegicus [33]) of 113.5 mmHg.
